# In paper PMC3793015 (Journal of agricultural and food chemistry, 2013):
# What was measured:
# Caco-2 cells = assay: Cellular uptake, metabolism and transport of α-MG on Transwell inserts; format: in vitro ADME, human; conditions: 24 h after addition of α-MG, control cultures; nd: not detected
# Procedure, shortened: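 Caco-2 cells were differentiated 21–25 days post-confluence on Transwell inserts. Compound (12 μM) in Tween 40 micelles was added apically for 24 h. Activated cultures had 5 ng/mL IL-1β for 4 h, then a PBS wash. Apical medium, basolateral medium and cell monolayer were collected separately and analysed by RP-HPLC for free and conjugated xanthones. Amounts are % of initial compound; mean ± SD, n ≥ 5.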
# HepG2 cells = assay: Cellular uptake and metabolism of α-MG; format: in vitro ADME, human; conditions: 24 h after addition of α-MG, control cultures; nd: not detected
# Procedure, shortened: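 HepG2 monolayers, 2 days post-confluence, received 9.0 μM compound as a DMSO stock added to 10% FBS medium for 24 h. Activated cultures had 10 ng/mL TNF-α for 4 h and a PBS wash first. Medium and cells were collected separately, extracted and analysed by RP-HPLC for free and glucuronidated/sulfated xanthones. Quantification used retention time, UV spectrum and five-point standard curves, as % of initial amount; mean ± SD, n ≥ 5.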
# [1] = tested on: LPS-induced production of NO in RAW 264.7 cells; assay: LPS-induced production of NO; format: cell-based, murine; conditions: Mus musculus, RAW264.7, read-out: inhibition of LPS-induced production of NO
# Procedure, shortened: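 RAW 264.7 cells, 2 days post-confluence, were pretreated 2 h with compound (DMSO stock into 10% FBS medium). They were then stimulated 16 h with 5 ng/mL E. coli O111:B4 LPS. NO production was estimated as medium nitrite by the Griess reaction.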
# THP-1 cells = assay: Cellular uptake and metabolism of α-MG; format: in vitro ADME, human; conditions: 24 h after addition of α-MG, control cultures; nd: not detected
# Procedure, shortened: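 THP-1 monocytes were differentiated with 100 nM PMA for 48 h, then exposed 24 h to 5.2 μM compound (DMSO stock into 10% FBS medium). Activated cultures were pre-exposed to 5 ng/mL LPS for 4 h and washed with PBS. Spent medium and cells were collected separately, extracted and analysed by RP-HPLC for free and glucuronidated/sulfated xanthones. Amounts are % of initial compound; mean ± SD, n ≥ 5.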
compound,measurement,setting,value
COc1c(O)cc2oc3cc4c(c(O)c3c(=O)c2c1CC=C(C)C)C=CC(C)(C)O4 [9-hydroxycalabaxanthone],"intracellular xanthone, Caco-2",Caco-2 cells,100 ± 17 pmol/dish
same,"intracellular xanthone, HepG2",HepG2 cells,44 ± 5 pmol/dish
"COC(=O)[C@@H](N)CCCNC(N)=N[N+](=O)[O-] [L-NAME, reference compound]",inhibition at 200 µM,[1],30%
COc1c(O)cc2oc3cc(O)c(CC=C(C)C)c(O)c3c(=O)c2c1CCC(C)(C)O [garcinone D],"intracellular xanthone, THP-1",THP-1 cells,66 ± 2 pmol/dish
